ChEMBL document CHEMBL4014343 (J Med Chem, 2017)
The source made the active and inactive calls. The calls are words filed in the database; no cut-off is given here.

Tests used:
MOLT-4 = experiment: Growth inhibition of human MOLT4 cells incubated for 48 hrs by sulforhodamine B assay; assay type: functional, cell-based
UACC-257 = experiment: Growth inhibition of human UACC257 cells incubated for 48 hrs by sulforhodamine B assay; assay type: functional, cell-based
How it was run: (§1)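 NCI-60 panel growth inhibition, run by the U.S. National Cancer Institute; GI50 values are means of two test series.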

LOX IMVI = experiment: Growth inhibition of human LOXIMVI cells incubated for 48 hrs by sulforhodamine B assay; assay type: functional, cell-based
RXF 393 = experiment: Growth inhibition of human RXF393 cells incubated for 48 hrs by sulforhodamine B assay; assay type: functional, cell-based
[1] = biological target: T1, Insulin-like growth factor 1 receptor (Homo sapiens, UniProt P08069); experiment: Inhibition of IGF1R in human MDA-MB-231 cells assessed as reduction in Akt phosphorylation at Ser473 residue after 24 hrs by immunoblot analysis; assay type: cell-based
How it was run: (§2)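 Cells in their medium with 10% FBS exposed to rising concentrations for 24 h; whole-cell lysates immunoblotted for p-Akt (S473) and total Akt; PI3K inhibitor at 10 μM as positive control.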

SK-MEL-2 = experiment: Growth inhibition of human SK-MEL-2 cells incubated for 48 hrs by sulforhodamine B assay; assay type: functional, cell-based
NCI-H522 = experiment: Growth inhibition of human NCI-H522 cells incubated for 48 hrs by sulforhodamine B assay; assay type: functional, cell-based
[2] = biological target: T1, Insulin-like growth factor 1 receptor; experiment: Inhibition of IGF1R phosphorylation at Tyr1161 residue in human MCF7 cells at 1 uM after 1 hr by Hoechst 33258 staining based immunohistochemical analysis; assay type: cell-based
How it was run: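 MCF7 treated 1 h (test agent 1 μM; PI3K inhibitor 10 μM; 0.1% DMSO mock), fixed in 4% PFA 15 min, permeabilised/blocked, anti-p-IGF-1R Y1161 (1:200) overnight at 4 °C, Alexa 594 secondary 1 h, nuclei with Hoechst 33258 (1 μg/mL).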

HOP-92 = experiment: Growth inhibition of human HOP92 cells incubated for 48 hrs by sulforhodamine B assay; assay type: functional, cell-based
[3] = biological target: CDK2/Cyclin A2 (Homo sapiens) (UniProt P24941+P20248); experiment: Inhibition of recombinant human N-terminal GST-tagged CDK2 (M1 to L298 residues)/Cyclin A2 (M1 to L432 residues) expressed in baculovirus infected sf9 cells at 1 uM using Histone H1 as substrate by filter binding assay
How it was run: (§3)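 Single-point profiling at 1 μM in a 22-kinase panel, performed externally by ProQinase; activity read as residual percent of control.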

HCT-116 = experiment: Growth inhibition of human HCT116 cells incubated for 48 hrs by sulforhodamine B assay; assay type: functional, cell-based
[4] = biological target: Glycogen synthase kinase-3 beta (Homo sapiens, UniProt P49841); experiment: Inhibition of human N-terminal GST/His6-tagged GSK3beta (M1 to T420 residues) expressed in baculovirus infected sf9 cells at 1 uM using RBER-IRStide as substrate by filter binding assay; how it was run: as §3
IGROV-1 = experiment: Growth inhibition of human IGROV1 cells incubated for 48 hrs by sulforhodamine B assay; assay type: functional, cell-based
HOP-62 = experiment: Growth inhibition of human HOP62 cells incubated for 48 hrs by sulforhodamine B assay; assay type: functional, cell-based
SF-539 = experiment: Growth inhibition of human SF539 cells incubated for 48 hrs by sulforhodamine B assay; assay type: functional, cell-based
NCI-H322M = experiment: Growth inhibition of human NCI-H322M cells incubated for 48 hrs by sulforhodamine B assay; assay type: functional, cell-based
OVCAR-3 = experiment: Growth inhibition of human OVCAR3 cells incubated for 48 hrs by sulforhodamine B assay; assay type: functional, cell-based
[5] = biological target: T1, Insulin-like growth factor 1 receptor; experiment: Inhibition of IGF1R in human MCF7 cells assessed as reduction in Akt phosphorylation at Ser473 residue after 24 hrs by immunoblot analysis; assay type: cell-based; how it was run: as §2
EKVX = experiment: Growth inhibition of human EKVX cells incubated for 48 hrs by sulforhodamine B assay; assay type: functional, cell-based
[6] = biological target: T2, Aurora kinase A (Homo sapiens) (UniProt O14965); experiment: Inhibition of human N-terminal GST/His6-tagged Aurora A (M1 to S403 residues) expressed in baculovirus infected sf9 cells at 1 uM using tetra(LRRLSLG) as substrate by filter binding assay; how it was run: as §3
T2 sequence (whole entry): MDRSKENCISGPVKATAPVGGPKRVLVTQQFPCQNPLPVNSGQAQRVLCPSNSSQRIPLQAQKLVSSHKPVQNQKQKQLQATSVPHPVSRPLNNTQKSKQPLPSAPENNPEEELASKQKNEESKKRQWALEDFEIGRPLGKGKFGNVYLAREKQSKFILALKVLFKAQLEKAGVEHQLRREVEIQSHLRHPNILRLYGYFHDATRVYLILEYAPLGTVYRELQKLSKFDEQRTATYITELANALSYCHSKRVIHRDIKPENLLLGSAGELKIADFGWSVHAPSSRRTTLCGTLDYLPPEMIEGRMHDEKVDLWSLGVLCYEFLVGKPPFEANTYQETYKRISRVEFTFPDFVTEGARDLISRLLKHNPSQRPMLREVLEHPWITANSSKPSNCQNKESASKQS

[7] = biological target: T1, Insulin-like growth factor 1 receptor; experiment: Inhibition of recombinant human N-terminal GST/His6-tagged IGF1R (M954 to C1367 residues) expressed in sf9 cells assessed as residual activity at 1 uM using Poly(Glu,Tyr)4:1 as substrate by filter binding assay relative to control; how it was run: as §3
MCF7 [8] = experiment: Induction of apoptosis in human MCF7 cells assessed as PARP cleavage after 6 hrs by immunoblot analysis; assay type: functional, cell-based
How it was run: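 MCF7 in DMEM/10% FBS for 24 h, then treated 6 h; 0.1% DMSO as non-treated, Src inhibitor (10 μM) as positive control. Lysates (40 μg protein) on 10% SDS-PAGE, immunoblotted for PARP cleavage with ECL detection; β-actin loading control.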

UO-31 = experiment: Growth inhibition of human UO31 cells incubated for 48 hrs by sulforhodamine B assay; assay type: functional, cell-based; how it was run: as §1
SW-620 = experiment: Growth inhibition of human SW620 cells incubated for 48 hrs by sulforhodamine B assay; assay type: functional, cell-based; how it was run: as §1
Hs-578T = experiment: Growth inhibition of human Hs 578T cells incubated for 48 hrs by sulforhodamine B assay; assay type: functional, cell-based
NCI-H226 = experiment: Growth inhibition of human NCI-H226 cells incubated for 48 hrs by sulforhodamine B assay; assay type: functional, cell-based
SF-295 = experiment: Growth inhibition of human SF295 cells incubated for 48 hrs by sulforhodamine B assay; assay type: functional, cell-based
NCI/ADR-RES = experiment: Growth inhibition of human NCI/ADR-RES cells incubated for 48 hrs by sulforhodamine B assay; assay type: functional, cell-based
MCF7 [9] = experiment: Cell cycle arrest in human MCF7 cells assessed as accumulation at G2/M phase up to 1 uM after 24 to 48 hrs by propidium iodide staining based FACS analysis; assay type: functional
How it was run: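 MCF7 cells grown 24 h in DMEM with 10% FBS and 1% PS, then exposed to 1 μM for 24 and 48 h. Pellets fixed in 70% ethanol for at least 24 h, washed twice in ice-cold PBS, treated with RNase A (50 μg/mL, 1 h, 37 °C), stained with PI (50 μg/mL, 5 min), and DNA content read by FACS.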

T1 sequence (P08069 31-736 limits assumed): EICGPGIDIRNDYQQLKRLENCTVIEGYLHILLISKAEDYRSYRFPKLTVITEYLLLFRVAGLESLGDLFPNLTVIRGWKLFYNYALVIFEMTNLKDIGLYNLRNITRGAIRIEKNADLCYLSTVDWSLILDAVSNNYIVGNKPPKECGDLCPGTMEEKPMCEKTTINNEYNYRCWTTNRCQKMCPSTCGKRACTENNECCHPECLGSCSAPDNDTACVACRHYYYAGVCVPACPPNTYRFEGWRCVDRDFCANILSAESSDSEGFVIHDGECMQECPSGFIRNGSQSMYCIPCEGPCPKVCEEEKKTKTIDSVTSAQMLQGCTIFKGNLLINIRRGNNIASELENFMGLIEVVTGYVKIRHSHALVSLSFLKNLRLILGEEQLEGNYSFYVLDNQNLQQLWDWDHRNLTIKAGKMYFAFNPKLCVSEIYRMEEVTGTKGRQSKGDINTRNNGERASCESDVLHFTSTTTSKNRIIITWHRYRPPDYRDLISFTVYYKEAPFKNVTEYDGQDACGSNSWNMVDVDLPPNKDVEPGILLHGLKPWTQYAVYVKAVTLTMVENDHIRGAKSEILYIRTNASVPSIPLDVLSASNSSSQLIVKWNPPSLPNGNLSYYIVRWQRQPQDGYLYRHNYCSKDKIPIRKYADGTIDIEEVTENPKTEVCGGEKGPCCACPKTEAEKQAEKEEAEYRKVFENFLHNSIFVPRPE
T1 sequence (P08069 741-1367 limits assumed): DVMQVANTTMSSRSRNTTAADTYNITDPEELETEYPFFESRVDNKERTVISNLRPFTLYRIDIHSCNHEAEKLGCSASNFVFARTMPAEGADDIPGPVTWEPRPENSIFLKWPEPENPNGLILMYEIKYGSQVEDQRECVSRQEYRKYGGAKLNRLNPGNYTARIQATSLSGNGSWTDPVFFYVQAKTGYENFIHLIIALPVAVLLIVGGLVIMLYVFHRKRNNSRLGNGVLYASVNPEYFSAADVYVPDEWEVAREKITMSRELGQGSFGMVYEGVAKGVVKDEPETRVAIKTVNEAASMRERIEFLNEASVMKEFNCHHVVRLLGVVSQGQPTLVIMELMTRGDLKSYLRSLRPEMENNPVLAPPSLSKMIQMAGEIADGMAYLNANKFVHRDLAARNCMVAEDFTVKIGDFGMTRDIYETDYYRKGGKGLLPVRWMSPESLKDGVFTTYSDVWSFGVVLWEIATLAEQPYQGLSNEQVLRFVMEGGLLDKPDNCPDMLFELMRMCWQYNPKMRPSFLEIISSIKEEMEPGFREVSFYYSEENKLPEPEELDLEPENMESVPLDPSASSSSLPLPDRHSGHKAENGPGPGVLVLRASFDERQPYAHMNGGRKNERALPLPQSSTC
Sequence of Glycogen synthase kinase-3 beta (P49841 whole entry, looked up, the tested form may be a part): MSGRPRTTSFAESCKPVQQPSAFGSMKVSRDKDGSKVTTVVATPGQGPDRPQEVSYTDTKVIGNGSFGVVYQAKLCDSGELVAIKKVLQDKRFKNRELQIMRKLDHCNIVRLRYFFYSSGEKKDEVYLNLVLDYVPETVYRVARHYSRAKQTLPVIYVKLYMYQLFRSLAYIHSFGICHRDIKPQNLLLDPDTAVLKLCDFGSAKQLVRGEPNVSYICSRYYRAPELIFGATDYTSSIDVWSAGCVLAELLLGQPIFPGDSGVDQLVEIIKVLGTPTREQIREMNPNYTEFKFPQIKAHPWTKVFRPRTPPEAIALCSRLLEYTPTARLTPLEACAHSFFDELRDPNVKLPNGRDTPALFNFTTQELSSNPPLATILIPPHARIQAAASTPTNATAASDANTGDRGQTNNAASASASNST

With CN1CCN(CCO/N=C2/C(=C3/C(=O)Nc4ccccc43)Nc3ccccc32)CC1 the “growth inhibition (GI)” value (MOLT-4) was “Active”, the “growth inhibition (GI)” value (UACC-257) was “Active” and the “growth inhibition (GI)” value (LOX IMVI) was “Active”. The “growth inhibition (GI)” value (RXF 393) was “Active”, the inhibition [1] was “Dose-dependent effect” and the “growth inhibition (GI)” value (SK-MEL-2) was “Active”. For the same compound, the “growth inhibition (GI)” value (NCI-H522) was “Active”, the inhibition [2] was “Active” and the “growth inhibition (GI)” value (HOP-92) was “Active”. For the same compound, the inhibition [3] was “inactive”, the “growth inhibition (GI)” value (HCT-116) was “Active” and the inhibition [4] was “inactive”. The “growth inhibition (GI)” value (IGROV-1) was “Active”, the “growth inhibition (GI)” value (HOP-62) was “Active” and the “growth inhibition (GI)” value (SF-539) was “Active”. The “growth inhibition (GI)” value (NCI-H322M) was “Active”, the “growth inhibition (GI)” value (OVCAR-3) was “Active” and the inhibition [5] was “Dose-dependent effect”. The “growth inhibition (GI)” value (EKVX) was “Active”, the inhibition [6] was “inactive” and the Activity [7] was 30%. For the same compound, the Activity (MCF7 [8]) was “Active”, the “growth inhibition (GI)” value (UO-31) was “Active” and the “growth inhibition (GI)” value (SW-620) was “Active”. For the same compound, the “growth inhibition (GI)” value (Hs-578T) was “Active”, the “growth inhibition (GI)” value (NCI-H226) was “Active” and the “growth inhibition (GI)” value (SF-295) was “Active”. For the same compound, the “growth inhibition (GI)” value (NCI/ADR-RES) was “Active” and the Activity (MCF7 [9]) was “Active”.
